What was measured:
[1] = Fluorophore spectral analysis; format: physicochemical; conditions: 10 nM in PBS, pH 7.4
Procedure, shortened: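 Fluorophore-labelled substance P conjugates were analysed in a spectrofluorometer at 10 nM in PBS, pH 7.4, as solvent. Excitation and emission spectra were recorded for each conjugate, and peak wavelengths were read from the curves.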

[2] = molecular target: bullfrog sympathetic ganglia SPR (bfSPR) (Aquarana catesbeiana, UniProt Q98982); test: Whole cell recording of M-type K+ current; format: cell-based; conditions: for inhibition of IM: single bullfrog sympathetic neurons
bullfrog sympathetic ganglia SPR (bfSPR), sequence (Q98982 whole entry): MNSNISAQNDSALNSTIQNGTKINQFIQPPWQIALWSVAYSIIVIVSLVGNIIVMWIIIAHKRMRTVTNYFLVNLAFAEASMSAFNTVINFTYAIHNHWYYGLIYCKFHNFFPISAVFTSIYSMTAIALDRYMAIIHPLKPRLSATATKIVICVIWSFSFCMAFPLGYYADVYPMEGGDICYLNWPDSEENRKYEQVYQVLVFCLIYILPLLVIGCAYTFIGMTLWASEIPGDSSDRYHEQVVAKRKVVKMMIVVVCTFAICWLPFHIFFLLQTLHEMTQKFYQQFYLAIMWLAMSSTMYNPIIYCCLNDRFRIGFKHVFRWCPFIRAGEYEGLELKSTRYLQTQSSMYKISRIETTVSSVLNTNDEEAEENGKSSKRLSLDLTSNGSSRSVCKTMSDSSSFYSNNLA

Alexa 488-SP: Substance P with Alexa 488 covalently linked at Lys3; Molecular Probes product S-13426
peak excitation [1]: 490 nm
peak of the emission curve [1]: 515 nm
inhibition of IM ([2]; 100 nM, 0.1 µM): did not inhibit IM
inhibition of IM ([2]; 1 μM): did not inhibit IM

fluorescein-SP: Substance P with fluorescein covalently linked at Lys3; Molecular Probes product S-13424
peak excitation [1]: 495 nm
peak of the emission curve [1]: 520 nm

CSCC[C@H](NC(=O)[C@H](CC(C)C)NC(=O)CNC(=O)[C@H](Cc1ccccc1)NC(=O)[C@H](Cc1ccccc1)NC(=O)[C@H](CCC(N)=O)NC(=O)[C@H](CCC(N)=O)NC(=O)[C@@H]1CCCN1C(=O)[C@H](CCCCN)NC(=O)[C@@H]1CCCN1C(=O)[C@@H](N)CCCN=C(N)N)C(N)=O [SP, reference compound]
inhibition at 0.1 µM ([2]; read-out: inhibition of IM): ~70%

Reference: article PMC33344 (BMC Chemical Biology, 2001)
